# Many of the other results were omitted from the sample, so hits are more common in it than they were.
# CHOP UPR activ: activators of apoptotic arm of unfolded protein response (CHOP) | CHO-CHOP luciferase reporter, UPR activation, luminescence; percent of tunicamycin response over DMSO baseline | activation, % at 10 µM | hit rate 0.34% among 330,000 | AID 449763;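 active = at 10 µM dose, activation of 40% or more, normalized to positive control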;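 note: 100% = tunicamycin at 10 µg/mL and 0% = DMSO alone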
#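 Evaluation: % reporter activation, DMSO baseline versus tunicamycin full activation; System: CHO-CHOP luciferase reporter cell line; Input: 500 cells/well; Incubation: 6 h compound treatment, 37 °C; Measured by: Steady-Glo luciferase luminescence; Dosing: one dose, 10 µM in 0.5% DMSO; Buffer or medium: F12 medium, 10% FBS; Benchmarks: positive tunicamycin 10 µg/mL, negative DMSO alone.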
# XBP1 UPR activ: activators of adaptive arm of unfolded protein response (XBP1); AID 463104; CHO-XBP1 luciferase reporter, IRE1-XBP1 UPR activation, luminescence; percent of tunicamycin response, DMSO as zero; activation, % at 20 µM; hit rate 0.33% among 330,000;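 active = versus positive control, 20 µM dose yields 30% or more activation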;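 note: 100% = tunicamycin at 10 µg/mL and 0% = DMSO only wells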
#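 Material: CHO-XBP1 cells stably carrying IRE1-XBP1-driven luciferase reporter | Medium: F12 with 10% serum | Compound dosing: 20 µM single concentration, DMSO 1% | Incubation: Overnight seeding at 37 °C, 6 h compound treatment at 37 °C | Detection: Steady-Glo luminescence read | Read-out basis: % activation of reporter signal versus tunicamycin and DMSO controls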
# CHOP inhibitor: blocks CHOP induction under ER stress. CHO-K1 CHOP-promoter luciferase, tunicamycin-induced, 15-18 h. inhibition, % at 10 µM. hit rate 3.8% among 220,000. AID 2732;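 active = compounds that reduced the stress-induced luciferase reporter signal by more than about 70% of percent inhibition, limit read from the data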;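 note: 0% = tunicamycin plus vehicle and 100% = wells without tunicamycin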
# B2AR ag: human beta-2 adrenergic receptor agonism by FAP. hit rate 0.43% among 340,000. P07550. Am2.2-beta2AR cells, FAP receptor internalization, flow cytometry. response, % (no concentration beside the values);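 active = response above a set limit, near 3 SD of response in nonfluorescent compounds, cut at about 42% in these data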
# Target sequence (P07550 whole entry, looked up): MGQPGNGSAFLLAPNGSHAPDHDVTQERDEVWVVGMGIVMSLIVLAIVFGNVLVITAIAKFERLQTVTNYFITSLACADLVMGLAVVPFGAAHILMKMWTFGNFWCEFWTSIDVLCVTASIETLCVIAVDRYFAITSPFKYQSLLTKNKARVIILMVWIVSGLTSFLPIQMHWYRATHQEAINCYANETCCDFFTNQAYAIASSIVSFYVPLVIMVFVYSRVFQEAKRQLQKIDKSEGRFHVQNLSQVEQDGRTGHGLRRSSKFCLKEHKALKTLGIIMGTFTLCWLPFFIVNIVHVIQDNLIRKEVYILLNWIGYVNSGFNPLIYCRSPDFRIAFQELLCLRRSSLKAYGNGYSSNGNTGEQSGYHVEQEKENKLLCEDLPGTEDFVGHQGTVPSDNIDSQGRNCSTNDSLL
# Dynein transport: dynein cargo transport inhibition; 3617.4 mouse cells, GR-EGFP nuclear translocation imaging; test concentration mostly 20 µM; stimulated with dexamethasone, 1 µM; active compounds read low; z-score, hits read low; hit rate 0.47% among 220,000; AID 1381;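 active = plate z-score of nuclear minus cytoplasmic receptor signal below a set negative limit, without overly bright fluorescence or cell loss, cut at about -3.5 in these data, passing the limit was not always enough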;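 note: z-score of nuclear minus cytoplasmic ring GR-EGFP intensity difference per well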
#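 medium = tetracycline-free induction medium containing charcoal-stripped FBS | probe or stimulus = dexamethasone, 1.0 µM final | timing = 48 h induction, then 1 h compound, then 30 min agonist, 37 °C | detection = automated 10x imaging of fixed Hoechst-stained cells | read-out basis = nuclear versus cytoplasmic GR-EGFP signal, averaged per well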
# p-CIP stab down: compounds decreasing mouse p/CIP protein stability. Q05BA5. F442A p/CIP-EGFP cells, EGFP fluorescence, 16 h. decrease of EGFP signal, % at 10 µM. hit rate 0.01% among 290,000. AID 1984;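 active = EGFP signal decrease of at least 30% at 10 µM or well 3 SD below plate mean, unless failing retest; inactive = the rest, including hits failing retest or dose response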
# Dynein confirm: dynein cargo transport inhibition, confirmation; 3617.4 GR-EGFP nuclear translocation imaging, dexamethasone-induced; calls only at 20 µM; shares compounds with Dynein transport; hit rate 69% among 1,000; AID 463116;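 active = inhibition of receptor movement into the nucleus at or above a set limit in both runs, with normal cell brightness and cell count; inconclusive = limit reached in only one run, brightness and count normal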;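 note: dexamethasone at 1 µM final in well for 30 min; nuclear minus cytoplasmic GR-EGFP mean intensity difference in channel 2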
# CHOP confirm: confirmation of CHOP induction inhibitors; shares compounds with CHOP inhibitor; CHO-CHOP promoter luciferase reporter, tunicamycin-induced, luminescence; inhibition, % at 10 µM; hit rate 45% among 2,100; AID 504437;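 active = mean of three repeat readings of reporter signal inhibition above a set limit, cut at about 70% in these data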;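 note: 0% = tunicamycin plus vehicle and 100% = wells lacking tunicamycin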
# CHOP UPR conf: apoptotic UPR (CHOP) activation, confirmed | AID 463112 | activation, % at 10 µM | shares compounds with CHOP UPR activ | hit rate 64% among 1,000 | CHO-CHOP cells, CHOP-luciferase reporter luminescence; percent of tunicamycin response, DMSO as zero; in the data active = activation above about 33%;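 note: 0% = DMSO wells and 100% = tunicamycin 10 µg/mL wells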
# Starred values were filed as active, the others as inactive; i = inactive; ? = inconclusive; · = no result shown; + = active, no number.
SMILES,CHOP UPR activ,XBP1 UPR activ,CHOP inhibitor,B2AR ag,Dynein transport,p-CIP stab down,Dynein confirm,CHOP UPR conf,others
Cc1cc(C(=O)Cn2ncc(Cl)c(Cl)c2=O)c(C)n1CC(F)(F)F,96.0*,1.6,37.6,43.4*,-5.14*,-5.5,+,62.0*,
O=C(COc1ccc2c(c1)OCO2)Nc1cccc(F)c1,2.9,0.6,·,5.9,·,-4.1,·,·,
COc1cc2c3c(c1)C(C)=CC(C)(C)N3C(=O)C2=O,1.9,12.4,-43.1,4.4,0.0175,-21.0,·,·,
CCCn1c(CC)nc([N+](=O)[O-])c1S(=O)(=O)c1ccccc1,103.6*,-6.5,34.3,36.6,-5.09*,-6.4,+,70.5*,
CC[C@@H](C(=O)[C@@H](C)[C@@H](O)[C@H](C)[C@@H]1O[C@@H]([C@@H](CC)C(=O)O)CC[C@@H]1C)[C@H]1O[C@]2(C=C[C@@H](O)[C@]3(CC[C@@](C)([C@H]4CC[C@](O)(CC)[C@H](C)O4)O3)O2)[C@H](C)C[C@@H]1C,·,·,·,39.9,·,·,·,·,
O=C1/C(=C/c2ccc(N3CCOCC3)o2)SC(=Nc2ccccc2)N1CCc1c[nH]c2ccccc12,110.5*,-10.1,-19.9,i,-6.96,-70.6,+,36.1*,
CCC(=O)Nc1ccc(C(=O)Cn2ncc(Cl)c(Cl)c2=O)cc1,63.3*,0.2,-33.2,8.7,-4.43*,-19.8,+,74.5*,
CCCc1nc2c(sc3nc4c(cc32)COC(C)(C)C4)c(=O)o1,-0.1,-4.8,4.6,4.4,-0.318,-1.1,·,·,
CCOC(=O)C(=Cc1ccc(-n2cncn2)cc1)C(=O)OCC,118.8*,-3.5,10.5,4.9,-6.77*,-4.8,+,92.8*,
CC(=O)O[C@H]1C[C@@]2(C)[C@@H](C[C@@H](O)[C@H]3[C@@]4(C)CC[C@@H](O)[C@@H](C)[C@@H]4CC[C@@]32C)/C1=C(\CCC=C(C)C)C(=O)O,0.5,-7.7,·,0.6,·,·,·,·,
O=C(O)c1csc(-n2nc(-c3ccccc3)cc2C(F)(F)F)n1,0.7,-3.0,-4.5,8.1,-0.768,-15.1,·,·,
COc1ccccc1-c1cc(C(F)(F)F)nc(S(C)(=O)=O)n1,135.5*,-4.5,112.4*,58.0*,-4.58*,-3.6,+,266.5*,CHOP confirm=-335.7
O=C(CCc1ccccc1)N/N=C\C1CC=CCC1 (stereo unspecified),-0.6,1.9,·,-3.2,·,-5.9,·,·,
O=C1ON=C(c2ccc(Cl)cc2)/C1=C/c1ccc(O)cc1,106.6*,-1.7,-44.8,·,-4.96*,1.7,+,21.3,
COc1cc(/C=C2\COC/C(=C\c3ccc(O)c(OC)c3)C2=O)ccc1O,139.6*,-6.2,41.1,27.9,-5.71*,-6.7,+,112.3*,
O=C(Nc1ccc(Cl)cc1)/C(=C/c1cccc(O)c1)c1nc2ccccc2s1,114.1*,12.8,106.7*,25.4,-6*,-1.7,+,62.2*,
Cc1cc(C(=O)CCl)c(C)n1CCc1ccc(Cl)cc1,234.4*,1.6,-3.6,19.2,-6.29*,-9.0,+,206.8*,
CCOc1ccc(/C=C/[N+](=O)[O-])c2ccccc12,221.1*,-4.3,51.0,78.1*,-3.9*,-2.1,i,-9.1,
O=C(Cn1ncc(Cl)c(Cl)c1=O)N1CCN(S(=O)(=O)c2ccc3ccccc3c2)CC1,93.9*,-5.4,98.8*,11.6,-4.02*,-16.0,+,24.8,CHOP confirm=-25.1
CCN(CC)CCCCCCCCOC(=O)c1cc(OC)c(OC)c(OC)c1,-2.8,-4.6,0.9,3.4,·,·,·,·,
CC(C)CN(C)c1nc(N)c(C(=O)N=C(N)N)nc1Cl,·,·,-10.7,·,·,·,·,·,
Cc1ccc(C)c(C(=O)Cn2ncc(Cl)c(Cl)c2=O)c1,86.9*,-0.8,110.7*,41.3,-4.71*,-5.2,?,67.3*,CHOP confirm=-24.5
O=C(COc1ccc2ccc(=O)oc2c1)N1CCc2ccccc21,3.2,9.0,-4.0,-4.3,-0.0318,6.3,·,·,
COc1ccc(C(C(=O)NC2CCCCC2)N(C(=O)CCl)c2ccc(OC)cc2)cc1 (stereo unspecified),36.0,-0.8,9.5,32.4,-0.68,0.3,·,·,
Cc1ccccc1NC(=O)COC(=O)C1(C)CC1(Cl)Cl (stereo unspecified),0.9,2.5,2.9,-1.7,2.16,5.8,·,·,
SMILES,CHOP UPR activ,XBP1 UPR activ,CHOP inhibitor,B2AR ag,Dynein transport,p-CIP stab down,Dynein confirm,CHOP UPR conf,others
Cc1cc(C)nc(NS(=O)(=O)c2ccc(NC(=O)Cc3ccccc3)cc2)n1,-1.7,-2.5,17.4,2.4,0.279,12.3,·,·,
CO/N=C(\C(=O)O)c1csc(NN=C(C)C)n1,-1.0,0.7,-10.1,1.8,1.67,-6.4,·,·,
Cc1ccc(S(=O)(=O)N(CC(=O)NCc2ccco2)Cc2ccccc2F)cc1,·,·,13.7,-0.1,-1.11,-6.1,·,·,
COc1cc2c(cc1OC)[C@@H](c1ccccc1)CN(C)CC2,·,·,39.5,·,·,·,·,·,
CCOC(=O)COc1ccc(/C=C/[N+](=O)[O-])c(OCC(=O)OCC)c1,358.1*,-6.1,111.4*,53.6*,-4.83*,-2.7,+,-9.6,CHOP confirm=-95.5
O=C(NCc1cccnc1)/C(=C\c1ccc(-c2ccc(Br)cc2)o1)S(=O)(=O)c1ccccc1,83.3*,-4.9,105.5*,34.8,-4.57*,2.5,+,51.7*,
S=c1[nH]nc(-c2cc(-c3ccccc3)n[nH]2)n1/N=C/C(Br)=C/c1ccccc1,109.5*,12.2,-14.4,9.2,-4.26*,-16.8,?,130.3*,
CCN(CC)S(=O)(=O)c1cc(NC(=O)Cn2ncc(Cl)c(Cl)c2=O)ccc1C,94.9*,-3.3,52.7,46.0*,-4.52*,-3.7,+,67.1*,
Clc1ccc(-c2cnc(Oc3ccccc3)nc2)cc1,5.4,-0.8,-5.7,-8.4,-0.684,5.2,·,·,
O=C(CCl)N1CCN2C(=O)c3ccccc3C12c1ccc(Cl)cc1 (stereo unspecified),-0.9,-10.3,105.4*,14.6,-4.65*,1.9,+,·,CHOP confirm=112.9*
CCOC(=O)c1ccc(N=c2sc(C(=O)OC)cc(=O)n2Cc2ccco2)cc1,40.6*,7.4,12.4,24.5,-6.34*,-4.5,+,22.7,
COc1ccc(C2=CC(=O)N(Nc3ccccc3)C2=O)cc1,47.9*,-4.2,101.4*,·,-5.11*,-18.3,+,149.4*,CHOP confirm=-19.5
O=C(NCc1cccnc1)/C(=C/c1ccc(-c2ccc(Cl)cc2)o1)S(=O)(=O)c1ccccc1,136.2*,-5.3,103.6*,108.5*,-5.34*,2.1,+,90.8*,
Cc1nc2c(=O)n(C)c(=O)n(C)c2nc1Cl,·,·,108.8*,14.8,-6.2*,-9.2,+,·,CHOP confirm=117.8*

# Compound activity deposited in PubChem by several laboratories.
